According to publication PMC2529378 (Evidence-based Complementary and Alternative Medicine : eCAM, 2007):
Marks after values point to notes of the source that are not given here.

Legend:
MCF-7 cells = experiment: MCF-7 cell proliferation assay; assay type: cell-based, human; conditions: 1 μM
Outline: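 MCF-7 cells were kept in RPMI-1640 with 10% heat-inactivated FBS at 37°C and 5% CO2. Cells were seeded at 10 000 cells/well in phenol red-free RPMI-1640 with 10% charcoal dextran-treated FBS. After 1 day the medium was changed and cells received test compound (0.001–0.1 mM) or 0.5 nM E2, with or without 1 µM tamoxifen. After three days, proliferation was read by colorimetric MTT assay. Mean and SD of six experiments.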

human ERβ = human ERβ (Homo sapiens, UniProt Q92731); experiment: Ligand binding assay for ERβ
Chain of human ERβ (Q92731 whole entry): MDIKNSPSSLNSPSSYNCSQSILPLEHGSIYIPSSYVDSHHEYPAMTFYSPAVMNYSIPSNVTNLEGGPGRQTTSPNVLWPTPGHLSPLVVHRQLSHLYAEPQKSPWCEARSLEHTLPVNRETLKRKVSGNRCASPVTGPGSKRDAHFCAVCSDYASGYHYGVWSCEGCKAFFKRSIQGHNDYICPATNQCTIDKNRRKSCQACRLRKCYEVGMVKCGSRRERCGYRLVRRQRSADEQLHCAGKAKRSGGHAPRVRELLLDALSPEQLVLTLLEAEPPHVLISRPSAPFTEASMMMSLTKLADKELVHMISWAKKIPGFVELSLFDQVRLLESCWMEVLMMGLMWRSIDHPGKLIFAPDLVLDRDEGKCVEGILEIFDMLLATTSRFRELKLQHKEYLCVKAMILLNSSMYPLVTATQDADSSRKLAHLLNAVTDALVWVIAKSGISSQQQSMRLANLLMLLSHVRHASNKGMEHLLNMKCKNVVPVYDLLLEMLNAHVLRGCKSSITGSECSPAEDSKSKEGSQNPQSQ

human ERα = target: T1, human ERα (Homo sapiens, UniProt P03372); experiment: Ligand binding assay for ERα
T1 sequence (P03372 1-595): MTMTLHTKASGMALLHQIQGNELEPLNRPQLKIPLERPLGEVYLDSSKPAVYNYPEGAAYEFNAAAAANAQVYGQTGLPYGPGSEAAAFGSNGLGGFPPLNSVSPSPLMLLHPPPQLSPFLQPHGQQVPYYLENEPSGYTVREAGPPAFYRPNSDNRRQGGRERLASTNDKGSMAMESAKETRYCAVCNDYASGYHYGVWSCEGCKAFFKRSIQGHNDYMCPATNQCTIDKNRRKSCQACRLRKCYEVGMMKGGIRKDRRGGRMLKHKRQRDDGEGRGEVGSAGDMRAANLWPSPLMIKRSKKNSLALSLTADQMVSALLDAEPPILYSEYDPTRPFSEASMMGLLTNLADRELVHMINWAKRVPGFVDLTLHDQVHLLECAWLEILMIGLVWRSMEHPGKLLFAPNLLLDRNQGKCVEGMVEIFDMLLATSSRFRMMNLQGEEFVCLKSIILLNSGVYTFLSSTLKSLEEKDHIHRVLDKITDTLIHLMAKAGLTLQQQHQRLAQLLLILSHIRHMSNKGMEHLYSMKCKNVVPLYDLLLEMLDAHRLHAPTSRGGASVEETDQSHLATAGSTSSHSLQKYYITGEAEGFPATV

uterus of immature rats = experiment: Uterotrophic assay in immature female rats; assay type: in vivo, Sprague Dawley rats; conditions: 3 days; for Body weight, mean / Uterus wet weight, mean / Uterus/body weight: immature female rats; for Change in wet uterine weight: immature rats
Outline: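 Female Sprague Dawley rats were housed at 23±1°C on a standard diet. From postnatal day 20 they were injected s.c. once daily for 3 days at 10 ml/kg in sesame oil. Doses were test compound at 1 g/kg/day or 17α-ethynylestradiol at 0.1 or 3 µg/kg/day; controls got sesame oil. Vaginal opening and clinical signs were monitored. On day 23, 27 h after the last dose, uteri were excised with ovaries attached and weighed. Dunnett's test was used versus controls.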

[1] = tested on: luminal epithelium of the uterus; experiment: Histology of uterine luminal epithelial cell height in immature rats; assay type: in vivo, Sprague Dawley rats; conditions: 3 days
Outline: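 Rats got daily s.c. doses for 3 days from postnatal day 20 and were killed 27 h after the last dose. Uteri were fixed in Bouin's solution for 24 h, paraffin-embedded, cut as 8 µm serial cross sections and H&E-stained. Luminal epithelial cell height was measured by light microscopy in the mid-region of each horn, in five areas from five sections ~160 µm apart. Mean and SD were reported; Dunnett's test compared groups with sesame-oil controls.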

[2] = 1 g kg^−1 day^−1 s.c., vs vehicle-treated controls

CC/C(=C(\c1ccccc1)c1ccc(OCCN(C)C)cc1)c1ccccc1 [tamoxifen]
Effect on MCF-7 proliferation when administered alone (MCF-7 cells): no effect on proliferation

C=C(CC[C@@H](C)[C@H]1CC[C@H]2[C@@H]3CC=C4C[C@@H](O)CC[C@]4(C)[C@H]3CC[C@]12C)C(C)C [24MET, 24-methylenecholesterol]
IC50 (human ERβ): 6 µM
Effect upon the ability of E2 to bind to ERα (human ERα): little or no effect
Body weight, mean (uterus of immature rats; 1 g kg^−1 day^−1 s.c.): 47.5 g
Uterus wet weight, mean (uterus of immature rats; 1 g kg^−1 day^−1 s.c.): 25.9 mg
Uterus/body weight (uterus of immature rats; 1 g kg^−1 day^−1 s.c.): 0.55
Change in wet uterine weight (uterus of immature rats; 1 g kg^−1 day^−1 s.c.): did not detect an increase
Hypertrophy of the uterine luminal epithelium [1, 2]: mild hypertrophy

CCCCCCC/C=C/C(=O)O [2DEA, trans-2-decenoic acid]
IC50 (human ERβ): 17 µM
Effect upon the ability of E2 to bind to ERα (human ERα): little or no effect
Body weight, mean (uterus of immature rats; 1 g kg^−1 day^−1 s.c.): 45.9 g
Uterus wet weight, mean (uterus of immature rats; 1 g kg^−1 day^−1 s.c.): 22.9 mg
Uterus/body weight (uterus of immature rats; 1 g kg^−1 day^−1 s.c.): 0.51
Change in wet uterine weight (uterus of immature rats; 1 g kg^−1 day^−1 s.c.): did not detect an increase
Hypertrophy of the uterine luminal epithelium [1, 2]: mild hypertrophy

O=C(O)/C=C/CCCCCCCO [10H2DA, 10-hydroxy-trans-2-decenoic acid]
IC50 (human ERβ): 90 µM
Effect upon the ability of E2 to bind to ERα (human ERα): little or no effect
Body weight, mean (uterus of immature rats; 1 g kg^−1 day^−1 s.c.): 42.9 ^* g
Uterus wet weight, mean (uterus of immature rats; 1 g kg^−1 day^−1 s.c.): 25.9 mg
Uterus/body weight (uterus of immature rats; 1 g kg^−1 day^−1 s.c.): 0.59
Change in wet uterine weight (uterus of immature rats; 1 g kg^−1 day^−1 s.c.): did not detect an increase
Hypertrophy of the uterine luminal epithelium [1, 2]: mild hypertrophy

O=C(O)CCCCCCCCCO [10HDA, 10-hydroxydecanoic acid]
IC50 (human ERβ): 140 µM
Effect upon the ability of E2 to bind to ERα (human ERα): little or no effect
Body weight, mean (uterus of immature rats; 1 g kg^−1 day^−1 s.c.): 45.8 g
Uterus wet weight, mean (uterus of immature rats; 1 g kg^−1 day^−1 s.c.): 25.2 mg
Uterus/body weight (uterus of immature rats; 1 g kg^−1 day^−1 s.c.): 0.55
Change in wet uterine weight (uterus of immature rats; 1 g kg^−1 day^−1 s.c.): did not detect an increase
Hypertrophy of the uterine luminal epithelium [1, 2]: mild hypertrophy

C#C[C@]1(O)CC[C@H]2[C@@H]3CCc4cc(O)ccc4[C@H]3CC[C@@]21C [17αEE2, 17α-ethynylestradiol, reference compound]
Body weight, mean (uterus of immature rats; 0.1 μg kg^−1 day^−1 s.c.): 47.9 g
Uterus wet weight, mean (uterus of immature rats; 0.1 μg kg^−1 day^−1 s.c.): 41.0 ^** mg
Uterus/body weight (uterus of immature rats; 0.1 μg kg^−1 day^−1 s.c.): 0.87
Body weight, mean (uterus of immature rats; 3 μg kg^−1 day^−1 s.c.): 47.1 g
Uterus wet weight, mean (uterus of immature rats; 3 μg kg^−1 day^−1 s.c.): 115 ^** mg
Uterus/body weight (uterus of immature rats; 3 μg kg^−1 day^−1 s.c.): 2.5
Increase in wet uterine weight compared with vehicle-treated controls (uterus of immature rats; doses of 0.1 and 3 μg kg^−1 day^−1 s.c.): over 1.5 fold
Hypertrophy of the uterine luminal epithelium (luminal height) ([1]; 0.1 μg kg^−1 day^−1 s.c.): only a mild increase in luminal height
Hypertrophy of the uterine luminal epithelium ([1]; 3 μg kg^−1 day^−1 s.c.): marked hypertrophy
